Source: PubChem BioAssay (The Scripps Research Institute Molecular Screening Center)
A selection: hits, their analogues and other compounds. The true share with any hit is near 2.5%.
TRPN1 ag = agonists of zebrafish TRPN1 channel; activation, % at 3 µM; HEK293 zebrafish TRPN1-YFP, Fluo-8 calcium fluorescence; 100% = response to 87 µM carbachol; actives 0.18% (n = 220,000); AID 1424;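 active = activation above its plate's cutoff, the mean activation of test wells on that plate plus 3 SD, cut at about 19% in these data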;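 note: 0% = DMSO alone and 100% = 87 µM carbachol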
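Material: zebrafish TRPN1-YFP in HEK293 cells; Doses: single test compound dose, 3 µM nominal, 0.3% DMSO; Timing: dye loading 1 h at 37 °C, then 30 min room temperature; Technique: intracellular calcium fluorescence with Fluo-8; Benchmarks: high carbachol 87 µM, low DMSO alone.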
CHO parental Ca = counter-screen: ATP calcium response change in parental CHO cells; parental CHO-K1, ATP-induced calcium, Fluo-8 fluorescence; inhibition, % at 5.6 µM; actives 0.63% (n = 330,000);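 active = inhibition above that plate's mean sample inhibition plus 3 SD, cut at about 26% in these data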;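 note: 0% = ATP-challenged DMSO wells and 100% = DMSO wells without ATP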
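test system = CHO parental line | reagent = ATP stimulus | measured by = intracellular calcium via Fluo-8 no-wash fluorescent dye | control set = ATP and no-ATP DMSO wells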
OX1R antag-1 = OX1R (human) antagonism; inhibition, % at 6.6 µM; O43613; actives 1.8% (n = 330,000); OX1R-expressing cells, FRET antagonist read-out; AID 485270; in the data active = inhibition mostly above about 38%, no sharp cut-off; inactive = mostly below about 40%;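 note: 0% = agonist challenge alone and 100% = reference antagonist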
OX1R antag-2 = blocks the human orexin 1 receptor | O43613 | CHO/OX1R cells, Fluo-8 calcium fluorescence, orexin A | inhibition, % at 5 µM | actives 0.43% (n = 330,000);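 active = inhibition above its plate's threshold, mean inhibition of all tested compounds on the plate plus 3 SD, cut at about 37% in these data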;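 note: 0% = orexin A challenge wells and 100% = SB-334867-A antagonist wells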
TRPML3 ag = agonists of human TRPML3 channel; HEK293 TRPML3-YFP, Fluo-8 calcium fluorescence; 100% = the carbachol control signal; actives 0.29% (n = 220,000); activation, % at 3 µM;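 active = activation above its plate's cutoff, the mean activation of the plate's test wells plus 3 SD, cut at about 12% in these data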;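 note: 0% = DMSO only wells and 100% = carbachol wells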
Target sequence (Q8TDD5 whole entry, looked up): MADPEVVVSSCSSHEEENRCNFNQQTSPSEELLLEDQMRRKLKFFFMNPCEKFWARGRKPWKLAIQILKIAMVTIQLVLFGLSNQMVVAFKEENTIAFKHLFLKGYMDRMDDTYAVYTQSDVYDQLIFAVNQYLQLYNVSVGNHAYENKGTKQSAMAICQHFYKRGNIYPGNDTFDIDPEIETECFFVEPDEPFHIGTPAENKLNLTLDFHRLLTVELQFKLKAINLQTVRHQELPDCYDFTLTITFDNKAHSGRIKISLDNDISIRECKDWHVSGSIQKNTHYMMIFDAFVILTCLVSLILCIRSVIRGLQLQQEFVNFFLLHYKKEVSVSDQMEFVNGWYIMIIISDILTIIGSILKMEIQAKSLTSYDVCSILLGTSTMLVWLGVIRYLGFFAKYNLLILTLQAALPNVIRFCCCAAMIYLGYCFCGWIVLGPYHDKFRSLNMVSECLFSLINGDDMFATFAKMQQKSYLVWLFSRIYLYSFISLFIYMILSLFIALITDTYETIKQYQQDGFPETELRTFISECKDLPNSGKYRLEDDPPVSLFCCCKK
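Test system: TRPML3-YFP stable HEK293 cells. Doses: single point at 3 µM. Incubation: dye loading 1 h 37 °C then 30 min ambient, 125 s read. Signal: Fluo-8 calcium dye fluorescence, ex 470-495, em 515-575 nm. Measure: percent activation from peak-to-basal fluorescence ratio, scaled between DMSO and carbachol.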
An asterisk follows results filed as active; . = no result given.

SMILES	TRPN1 ag	CHO parental Ca	OX1R antag-1	OX1R antag-2	TRPML3 ag
N#CCN1C(=S)N=C(Nc2cccc(Cl)c2)C12CCCCC2	1	47*	43	-11	0
CCCCCCOC(=O)C1=C(C)NC(=O)NC1c1ccc2c(c1)OCO2 (centres undefined)	.	-12	6	-18	.
Cc1cc(N=Nc2ccccc2C(=O)O)c(C)c(C)c1O	-2	6	50*	-3	-1
CC(Oc1ccccc1)C(=O)N1CCN=C1SCc1ccccc1F (centres undefined)	0	40*	28	-22	0
Cc1[nH]c2c(C)cccc2c1CCNC(=O)c1ccc2c(c1[N+](=O)[O-])C(=O)c1ccccc1C2=O	0	2	75	5	0
CCN(CC)S(=O)(=O)c1ccc(-c2ccc(S(=O)(=O)N(CC)CC)cc2)cc1	-1	41*	24	19	0
CC1CCCCC12NC(=O)N(CC(=O)OCc1ccc(Br)cc1)C2=O (centres undefined)	.	-2	6	16	.
COC(=O)c1cc(S(=O)(=O)N2CCN(c3cccc(C)c3C)CC2)c[nH]1	.	15	-6	-20	.
O=C(CN1CCN(S(=O)(=O)N2CCCCC2)CC1)Nc1ccc(Cl)c(Cl)c1	.	32*	21	-5	.
N#CC1=C(SCC(=O)NC2CC2)NC(=O)C(C#N)C12CCCCC2 (centres undefined)	1	5	4	-12	-2
CCC(CO)Oc1cc(NCc2ccc(C(C)(C)C)cc2)c2ncn(C(C)C)c2c1 (centres undefined)	.	50*	14	50	.
CCOc1ccc(S(=O)(=O)N2CCCC(C(=O)N3CCN(c4ccccc4)CC3)C2)cc1 (centres undefined)	.	-26	34	-31	.
Cc1c(Cl)cccc1NC(=O)C(=O)NNC(=O)c1ccccc1F	0	24*	18	4	1
O=C(NCc1ccccc1)c1onc(CSc2ccc(F)c(F)c2)c1C(=O)NCc1ccccc1	.	-12	10	-13	.
O=C(c1nc2nc(-c3ccc(Cl)cc3)cc(C(F)(F)F)n2n1)N1CCOCC1	-2	-18	46*	-23	0
COc1ccc(S(=O)(=O)Nc2ccc(S(=O)(=O)N3CCCC3)cc2)cc1	-1	-4	2	-2	0
Cc1cc(C)c(NC(=O)Cn2nnc(C(=O)NCc3ccc4c(c3)OCO4)c2N)c(C)c1	.	4	5	-4	.
CN(Cc1ccccc1)C(=O)c1cccc(NC(=O)C2CCCN(C(=O)OC(C)(C)C)C2)c1 (centres undefined)	.	-15	16	-12	.
O=C(COc1ccccc1Cl)c1ccc2c(c1)CCCC2	0	28*	23	-28	0
CC(C)(C)OC(=O)CC1(C#N)c2ccccc2C(Br)=CN1C(=O)c1ccccc1 (centres undefined)	.	6	32	-6	.
O=S(=O)(NCc1csc(-c2cccnc2)n1)c1ccc(Cl)s1	3	-13	41*	5	1
OCCCc1nc2n(n1)C(c1cccs1)C=C(c1ccccc1)N2 (centres undefined)	0	33*	26	23	0
Cn1c2ccccc2c(=O)c2ccc(C#Cc3ccc(N)cc3)cc21	.	0	31	0	.
COc1ccc(NC(=O)C(=O)Nc2cccc3cccnc23)c(OC)c1	.	2	4	31	.
Cc1cc(CNC(=O)C(C)n2cc([N+](=O)[O-])cn2)c2ccccc2n1 (centres undefined)	0	-27	69*	13	1
SMILES	TRPN1 ag	CHO parental Ca	OX1R antag-1	OX1R antag-2	TRPML3 ag
CCOC(=O)N1CCN(c2cc(NCCO)c([N+](=O)[O-])c3nonc23)CC1	1	-4	20	-16	0
CC1CCCC(NC(=O)CCNC(=O)c2ccccc2Cl)C1C (centres undefined)	.	-12	8	-23	.
Cc1cccc(C(=O)NCCC(=O)NCc2ccccc2Cl)c1	.	-24	6	-4	.
CC[n+]1c(/C=C/c2ccc(OC)c(OC)c2)ccc2ccccc21	.	-4	65*	-23	.
Cc1ccc(C(=O)NCCC(=O)N2CCCC2)cc1	.	-3	-4	-11	.
O=C(C1CCCN(S(=O)(=O)c2cccc3cccnc23)C1)N1CCc2ccccc21 (centres undefined)	1	2	70*	10	-1
O=S1(=O)N[C@H](c2ccccc2)C[C@H](c2ccc(C(F)(F)F)cc2)O1	.	-7	15	-16	.
Cc1ccc(CCC(=O)Nc2ccc([N+](=O)[O-])cc2)o1	.	9	5	-3	.
Cc1nc([N+](=O)[O-])cn1-c1nc2ccccn2c1[N+](=O)[O-]	3	-3	54*	-11	1
O=C(Nc1ccccc1)Nc1ccc(Br)c(Cl)c1	12	29*	55	13	7
CCOn1c(=O)c(-c2cc(OC)ccc2OC)[n+]([O-])c2ccccc21	.	-13	25	-13	.
COc1ccc2c(c1O)C(=O)c1ccccc1C2=O	2	-3	9	-2	0
O=C(C(=O)N1CCCC1)c1c(-c2ccccc2)[nH]c2ccccc12	.	-3	8	-18	.
COc1ccc(-c2oc3ncn(CCN4CCOCC4)c(=N)c3c2-c2ccc(OC)cc2)cc1	-1	-16	38*	-16	0
CC(=O)c1cccc(NS(=O)(=O)c2ccc(N/C=C\C(=O)c3ccc(C)cc3)cc2)c1	0	47*	53	49*	0
Cc1ccc(OCC(=O)Nc2cccc(S(=O)(=O)N3CCCCCC3)c2)cc1C	.	19	30	19	.
CN1C(=O)c2ccc(NC(=O)C3CC3)cc2C1=O	.	-11	38	7	.
COC(=O)c1ccc(/C=C(/NC(=O)c2ccccc2)C(=O)N2CCOCC2)cc1	.	2	8	-5	.
O=C(/C=C/c1ccccc1)NC(NC(=S)Nc1ccc(Cl)cc1)C(Cl)(Cl)Cl (centres undefined)	1	4	75	16	0
COc1ccc(C2SCCN2S(=O)(=O)c2ccc(F)cc2)cc1OC (centres undefined)	1	-16	37*	-9	1
O=C(NCc1ccccc1)c1onc(CSc2ccc(Cl)cc2)c1C(=O)NCC1CC1	.	-6	16	-22	.
CCCCn1cc(C(=O)c2cc(Br)ccc2O)cc(C#N)c1=O	7	29	51	44*	1
CN(C)c1nc(N)nc(CSc2ncc(Cl)cc2Cl)n1	-1	-23	38*	6	-1
Oc1ccc2ccccc2c1C=NCc1cn2ccsc2n1	0	-2	65*	-2	0
CCOC(=O)C1=C(COC(=O)c2ccc(C)s2)NC(=O)NC1C (centres undefined)	.	-9	15	-16	.
